Results on two compounds are retold here after article PMC11533052 (Nanoscale Advances, 2024).

Structures are written as SMILES.

The subject of data set [1] is 4T1 tumor-bearing mice. Description: In vivo anti-tumor research in 4T1 tumor-bearing mice. On the set-up: species or system BALB/c mice. The essentials: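 Female BALB/c mice (6 weeks, 16–18 g) received 4T1 cells (1 × 10^7 cells per mL, 100 μL) s.c. into the right forelimb axilla. At about 100 mm3 tumor volume, mice were randomised (n = 5) to saline, free drug, or drug-loaded hydrogel (1 mg mL-1 drug : 20 mg mL-1 peptide). Dosing was s.c. near the tumor at 100 μL/20 g, giving […], on day 1. Weight and tumor volume were recorded. Tumors and organs were taken at day 7, formalin-fixed, H&E and TUNEL stained.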

Data set [2] deals with 4T1 tumor-bearing mice. Briefly: In vivo biological distribution analysis. The conditions noted are these: DiR 1 mg kg^−1 s.c. near the tumor, n = 3. More on the design: species or system BALB/c mice. The essentials: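 4T1 tumor-bearing mice (tumor about 200 mm3) were randomised (n = 3) to free near-infrared dye DiR at 1 mg kg-1 or hydrogel-loaded DiR at the equivalent dose, injected s.c. near the tumor at 100 μL/20 g. Anaesthetised mice were imaged live at 1, 6, 12, 24, 48 and 96 h (λex 748 nm, λem 780 nm). At 96 h, mice were euthanised and organs collected.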

Take `COc1cccc2c1C(=O)c1c(O)c3c(c(O)c1C2=O)C[C@@](O)(C(=O)CO)C[C@@H]3O[C@H]1C[C@H](N)[C@H](O)[C@H](C)O1` [DOX, doxorubicin]: in the data set on 4T1 tumor-bearing mice [1] (7 days, versus NS group, n = 5), the tumor growth inhibition result is “significant tumor growth inhibition”. Moreover, in the data set with 4T1 tumor-bearing mice [1] (day 1, s.c. near the tumor, DOX 1 mg mL^−1, 100 μL/20 g, n = 5), the “body weight of mice at start” value is 18.8 g. For the same compound, the “histology of major organs (H&E)” value in the data set with 4T1 tumor-bearing mice [1] (heart, liver, spleen, lung, kidney after 7 days of treatment) is “significant necrosis of heart and liver cells”. For the same compound, the “body weight of mice at end” value with 4T1 tumor-bearing mice [1] (within 7 days, s.c. near the tumor, DOX 1 mg mL^−1, 100 μL/20 g, n = 5) is 16.9 g.

Take `CCCCCCCCCCCCCCCCCCN1/C(=C/C=C/C=C/C=C/C2=[N+](CCCCCCCCCCCCCCCCCC)c3ccccc3C2(C)C)C(C)(C)c2ccccc21.[I-]` [DiR]: the “ex vivo fluorescence distribution in tumor and organs” value in the data set with 4T1 tumor-bearing mice [2] (96 hours after administration) is recorded as “widespread fluorescence distribution”. In the data set on 4T1 tumor-bearing mice [2] (live imaging 1–96 hours), the “in vivo fluorescence over time” value is on record as “rapidly decreased over time”.
